# In the library only some 4% were active in any assay of this set; here they are far more common.
# FN deposit inh = fibronectin deposition inhibition; AH1F fibroblasts, Alexa488-fibronectin deposition fluorescence, overnight; inhibition, % at 12.6 µM; 350,000 compounds, 0.086% hits; AID 743247;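 active = mean inhibition across replicates of 30% or more, regardless of how many single replicates reach that level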;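 note: positive control wells lacked labelled fibronectin entirely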
#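 Assay system: AH1F fibroblasts assembling fluorescent fibronectin matrix; Amount: 10000 AH1F cells per well; Buffer or medium: DMEM, 2% serum; Probe or stimulus: Alexa488-fibronectin, 24 nM final in well; Doses: single compound dose, delivered by pin transfer; Incubation: 1 h adhesion, overnight exposure; Measured by: fluorescence 485/525 nm; Read-out: fibronectin deposition inhibition.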
# C2C12 statin = suppression of simvastatin myotoxicity; C2C12 myotubes + simvastatin, ATP luminescence, 48 h; scaled: DMSO 0, geranylgeraniol control 100; rescue of ATP level, % at 7.49 µM; 330,000 compounds, 0.78% hits;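 active = mean ATP rescue above about 67%, or every replicate alone reaching that limit, limit read from the data, passing the limit was not always enough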;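 note: myotubes were challenged with 10 µM simvastatin during compound exposure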
# rRNA inh HTS = inhibits bacterial ribosomal RNA function over humanized ribosomes; GFP signal change (wild-type ribosome), % (concentration not given with the values); E. coli WT GFP vs humanized-ribosome RFP mutants, fluorescence, 24 h; active compounds read low; DMSO median 0, no signal -100; 350,000 compounds, 1.6% hits;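 active = significant combined selectivity score with lowered wild-type GFP, culture density cut under 30%, mutant RFP and density less affected; inactive = any of these conditions unmet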
# SIRT5 block = blocks human SIRT5 desuccinylation of peptide; Q9NXA8; Purified SirT5, succinyl-peptide AMC, trypsin-coupled fluorescence; inhibition, % at 15 µM; 330,000 compounds, 1.1% hits; AID 652115; in the data active = inhibition above about 15%
# E-sel inducer = induces E-selectin expression in human endothelial cells. P16581. HUVEC E-selectin immunofluorescence imaging; normalized: neutral wells 0, TNF-alpha wells 100. activation, % at 7.58 µM. 260,000 compounds, 0.37% hits. AID 686992;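 active = mean E-selectin-positive cell signal at least 10% of the positive control, reached in at least 60% of replicates, without over 20% cell loss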
# Target sequence (P16581 whole entry, looked up): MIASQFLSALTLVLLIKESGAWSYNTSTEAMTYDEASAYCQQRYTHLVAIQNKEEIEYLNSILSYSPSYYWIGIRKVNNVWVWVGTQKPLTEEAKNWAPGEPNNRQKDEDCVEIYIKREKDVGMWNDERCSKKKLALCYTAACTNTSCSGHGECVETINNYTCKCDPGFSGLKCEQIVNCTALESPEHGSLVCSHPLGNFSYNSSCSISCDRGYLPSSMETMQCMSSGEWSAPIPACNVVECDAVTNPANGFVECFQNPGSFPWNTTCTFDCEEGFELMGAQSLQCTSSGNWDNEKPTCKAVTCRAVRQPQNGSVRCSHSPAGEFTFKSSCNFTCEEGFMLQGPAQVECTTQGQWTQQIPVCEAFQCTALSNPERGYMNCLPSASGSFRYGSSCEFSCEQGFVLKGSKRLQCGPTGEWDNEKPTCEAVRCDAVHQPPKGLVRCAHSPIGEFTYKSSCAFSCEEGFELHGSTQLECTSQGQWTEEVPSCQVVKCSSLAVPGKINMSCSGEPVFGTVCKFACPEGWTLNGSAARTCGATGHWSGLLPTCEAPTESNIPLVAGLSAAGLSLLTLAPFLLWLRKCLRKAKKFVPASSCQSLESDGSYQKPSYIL
#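 Test system – human umbilical vein endothelial cells (HUVEC), E-selectin induction · Input – 3,000 HUVEC seeded per well · Buffer or medium – EGM-2, gelatin · Compound dosing – single-point compound dose · Detection – immunofluorescence imaging · Measure – percent E-selectin-positive cells · Controls – TNF-alpha high, DMSO low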
# FGF22 binding = binders of recombinant human FGF22 by thermal shift | SYPRO orange fluorescence; percent of sucrose octasulfate shift, DMSO zero | 340,000 compounds, 1.5% hits | Q9HCT0 | activity (Tm shift, normalised), % at 9.99 µM;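 active = mean Tm shift, scaled 0 neutral to 100 positive control, at about 1.3% or above, every replicate too, limit read from the data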
# An asterisk follows results filed as active; . = no result given.
SMILES,FN deposit inh,C2C12 statin,rRNA inh HTS,SIRT5 block,E-sel inducer,FGF22 binding
Cc1ccccc1NC(=S)N(Cc1ccccn1)Cc1ccccc1Cl,.,.,-22.9*,-1.6,.,-0.2
CC(=O)c1sc(NC(=O)c2ccccc2)nc1-c1ccccc1,-4.5,.,-20.2*,-0.4,2.2,1.1
COc1ccccc1NC(=O)C(=O)N/N=C/c1ccc([N+](=O)[O-])s1,-2.3,32.5,1.5,-3.4,.,44.2*
CCCS(=O)(=O)N1CCN(C2CCC(C)CC2)CC1 (configuration not stated),.,-7.8,15.8,-2.6,.,-0.2
O=c1c2c(-c3ccccc3)csc2ncn1/N=C/c1ccc(O)c([N+](=O)[O-])c1,.,.,11.3,.,.,44.1*
O=C(c1ccc(F)cc1)N1CCOC(c2nc(-c3ccc(F)cc3)no2)C1 (configuration not stated),-8.5,2.5,-25.0*,-2.1,-0.2,0.3
Cc1cnc(NC(=O)Cc2c[nH]c3ccccc23)s1,.,13.2,-22.4*,0.9,.,0.1
Cc1cc(C(=O)Nc2cccc3c2O[C@@H](CN(C)S(C)(=O)=O)[C@H](C)CN([C@H](C)CO)C3=O)n(C)n1,.,.,7.7,0.5,.,0.0
C/C=C/c1cnc2c(c1)C(=O)N([C@H](C)CO)C[C@H](C)[C@H](CN(C)C(=O)C1CCC1)O2,-6.3,13.2,-2.1,.,0.7,.
Cc1cccc(N=c2oc3cc(O)ccc3cc2C(N)=O)c1,11.2,118.3*,.,.,.,.
O=c1c(O)cccc2cc(O)c(O)c(O)c12,-0.8,-0.9,-6.0,32.8*,.,-0.2
CCOC(=O)CNC(=O)C12CC3CC(CC(C3)C1)C2,0.5,.,6.7,15.8*,1.7,0.2
O=C(COc1cccnc1[N+](=O)[O-])N1N=C(c2ccc(Cl)cc2)CC1c1ccco1 (configuration not stated),0.5,.,-19.7*,0.7,.,0.5
C[C@@H]1CN([C@@H](C)CO)S(=O)(=O)c2ccc(-c3cncnc3)cc2O[C@H]1CN(C)C(=O)CN(C)C,-4.9,-1.9,7.7,-0.1,0.7,0.1
C[C@@H]1CN([C@@H](C)CO)C(=O)c2cccc(NC(=O)C3CCCCC3)c2O[C@H]1CN(C)C(=O)NC1CCCCC1,.,1.9,1.8,-23.8,0.1,0.1
C[C@H](CO)N1C[C@H](C)[C@H](CN(C)Cc2ccc(C(F)(F)F)cc2)Oc2ccc(NC(=O)CCCN(C)C)cc2C1=O,.,6.0,3.6,.,-3.0,0.1
Cc1nn(-c2ccccc2)c(C)c1/C=C1\C(=O)N(C)C(=S)N1C,5.6,.,-35.6,2.4,-1.1,43.3*
COc1ccc(NC(=O)N2CCN(S(C)(=O)=O)CC2)cc1,0.5,.,13.8,-3.3,.,43.0*
C[C@H]1CN([C@@H](C)CO)S(=O)(=O)c2ccc(-c3ccc(C(=O)N(C)C)cc3)cc2O[C@@H]1CN(C)Cc1ccccc1C(=O)O,-1.4,6.1,3.8,5.0,0.0,-0.2
CC(C)(C)c1cc(C(F)(F)F)c(C#N)c(=O)[nH]1,-2.2,120.4*,.,.,.,.
O=C(Nc1ccc(S(=O)(=O)N2CCCCCC2)cc1)c1[nH]ncc1[N+](=O)[O-],-4.3,19.5,-40.0*,2.3,-0.2,-0.2
CC(=O)c1c(C)[nH]c(C(=O)COC(=O)c2cc(S(=O)(=O)N(C)c3ccccc3)ccc2Cl)c1C,1.5,.,-27.8*,-5.0,0.0,0.7
COc1cc(/C=N/NC(=O)Cn2nnc3ccccc32)ccc1O,5.7,.,15.3,0.3,.,41.9
CC(C)NC(=O)N(C)C[C@@H]1Oc2ccc(N(S(C)(=O)=O)S(C)(=O)=O)cc2C(=O)N(C)C[C@@H]1C,-2.4,.,1.3,.,.,.
CC(=NNC(=O)c1ccncc1)c1cccc(Br)c1,.,-6.9,12.8,.,2.5,-0.6
SMILES,FN deposit inh,C2C12 statin,rRNA inh HTS,SIRT5 block,E-sel inducer,FGF22 binding
C[C@@H]1CN([C@@H](C)CO)C(=O)c2cc(Br)cnc2O[C@@H]1CN(C)C(=O)C1CC1,-11.1,6.7,6.2,.,-0.5,.
O=C(COc1ccccc1)Nc1c(Cl)ccc2nsnc12,-1.0,-1.0,7.6,2.4,0.1,-0.1
C[C@@H]1CN([C@@H](C)CO)C(=O)c2cccc(NS(=O)(=O)c3cn(C)cn3)c2O[C@H]1CN(C)Cc1ccc(C(F)(F)F)cc1,.,-8.3,-2.3,21.2*,-5.4,0.1
COc1ccc2nc(SCC(=O)NCCc3ccccc3)[nH]c2c1,0.9,.,-24.4*,-3.3,.,-0.1
Cc1ccc(C(F)(F)F)cc1NC(N)=S,3.4,.,12.6,0.1,.,44.1*
COc1ccc(NC(=O)N(C)C[C@@H]2Oc3ccc(NC(=O)CCCCCC(=O)Nc4ccccc4N)cc3CC(=O)N([C@@H](C)CO)C[C@@H]2C)cc1,.,6.6,4.9,.,-6.4,-0.2
COc1ccc(C(=O)CN2C3=NCCCN3c3ccccc32)cc1OC,-7.7,.,.,.,.,.
C[C@@H]1CN([C@@H](C)CO)C(=O)c2cccc(NS(C)(=O)=O)c2O[C@@H]1CN(C)C(=O)Nc1cccc2ccccc12,.,4.3,-0.7,5.6,-4.0,0.6
Cc1cc(C)n2nc(C)c(-c3ccc(Cl)cc3)c2n1,15.8,-31.0,-11.2,-3.9,.,-0.1
CCn1c(/C=C/c2ccccc2)nc2ccccc2c1=O,-16.7,.,2.5,0.3,.,43.7*
CC(C)(C)[S@@](=O)N1Cc2cc(C(=O)NCc3ccccc3F)nc(-c3cccc(-c4cccnc4)c3)c2[C@H]1CCO,19.0,-21.4,-5.2,8.1,0.5,0.1
Cc1noc(C)c1S(=O)(=O)Nc1ccc2c(c1)C(=O)N([C@@H](C)CO)C[C@H](C)[C@H](CN(C)S(=O)(=O)c1ccccc1)OCCCC[C@@H](C)O2,-1.1,.,1.5,6.1,-0.1,-0.5
Cc1ccc(SCCN)cc1C,-4.9,.,4.2,-2.1,2.2,43.4*
CCOCCCNC(=O)CN1C(=O)/C(=C/c2ccccc2C)Sc2ccccc21,-0.6,-1.6,-7.7,-3.0,0.3,42.4
CCN1CCN(C(=O)C(C)Nc2ccc(OC)cc2OC)CC1 (configuration not stated),-2.1,-3.9,2.2,15.2*,3.9,0.1
Cc1ccc(S(=O)(=O)Nc2cccc3c2O[C@@H](CN(C)CC2CCCCC2)[C@@H](C)CN([C@@H](C)CO)C3=O)cc1,.,-23.1,-0.2,1.7,-0.2,-0.2
CCn1c2ccccc2c2cc([N+](=O)[O-])ccc21,6.6,.,9.8,-1.9,.,0.3
NNC(=O)c1ccc(COc2ccc3ccccc3c2)o1,-7.7,.,-24.6*,1.0,0.1,0.2
O=C(C[C@H]1CC[C@H]2[C@@H](COC[C@@H](O)CN2S(=O)(=O)c2ccccc2)O1)NCCN1CCCC1,-3.8,.,5.0,-7.9,-0.1,-0.1
